From article PMC3569859 (Bioorganic & medicinal chemistry, 2008) come the findings set out here.

The experiment has as its system sodium currents expressed in rat hippocampal neurons. The format is cell-based. The following applies: cultured hippocampal neurons. In outline:
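E18 rat hippocampal neurons were trypsin-dissociated and kept up to 4 weeks on poly-L-lysine over a glial monolayer in serum-free MEM with N2. Whole-cell clamp was done at 20–22 °C with a CsF pipette and a 30 mM NaCl bath containing Cd2+ and TEA, both pH 7.3. After 5 min at −90 mV, 25 ms steps to −10 mV were applied with P/4 leak subtraction. Test compound was superfused at 50 μM, then washed out.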

SMILES strings stand for the structures.

Take `CC(C)c1cc(CCCCCCC(O)(C(N)=O)C(F)(F)F)cc(C(C)C)c1O` (centres unmarked) [Compound 5, 2-Hydroxy-8-(4-hydroxy-3,5-diisopropyl-phenyl)-2-trifluoromethyl-octanoic acid amide]: the “Reversibility of Na current block on washout” value is “fully reversible”.
The value for `CC(C)c1cc(CCCCC(O)(C(N)=O)C(F)(F)F)cc(C(C)C)c1O` (centres unmarked) [Compound 4, 2-Hydroxy-6-(4-hydroxy-3,5-diisopropyl-phenyl)-2-trifluoromethyl-hexanoic acid amide] was “fully reversible”.
